Assay outcomes deposited in PubChem by several laboratories.
This is a sample that favours compounds with a hit; in the whole collection about 2.1% have one here.
Arbovirus anti: antivirals against arbovirus infection, primary screen, cell-based, full library, 10K replicate subset; arbovirus infection cell-based antiviral screen; inhibition, % at 10 µM; 200,000 tested, 0.37% active; in the data active = inhibition above about 30%
RBBP9 inhibitor: human RBBP9 inhibitors, primary screen, biochemical, fluorescence polarization, FP-Rh probe, HTS; Serine hydrolase RBBP9 (Homo sapiens), O75884; 220,000 tested, 0.2% active; recombinant RBBP9; inhibition, % at 7.94 µM;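 active = inhibition above the campaign mean of all tested compounds plus 3 SD, cut at about 14% in these data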
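Material: RBBP9 protein. Amount: RBBP9 at 2.5 µM in dispensed solution, before mixing. Schedule: 30 min then 45 min, 25 °C. Medium: Tris buffer pH 8.0, NaCl, Pluronic. Measured by: fluorescence polarization. Measure: percent inhibition from mP, scaled between DMSO and no-protein wells. Replication: one well per compound.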
Ins promoter up: insulin promoter activators in MIN6 cells, imaging, high-content screening, mouse beta cells. MIN6 insulin promoter-GFP reporter; hits give high values. z-score at 5 µM. 190,000 tested, 0.3% active. AID 1625, 2009;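 active = z-score above 3 at 5 µM with at least 500 cells counted in the well; inconclusive = wells under 500 cells, flagged as cytotoxic or low count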
PKD1 inh: inhibitors of human PKD1 kinase, biochemical, fluorescence polarization | Serine/threonine-protein kinase D1 (Homo sapiens), Q15139 | PKD1 kinase fluorescence polarization assay | inhibition, % (test concentration not listed) | 200,000 tested, 0.056% active | AID 797, 2007; in the data active = inhibition above about 50%
Target sequence (Q15139 whole entry, looked up): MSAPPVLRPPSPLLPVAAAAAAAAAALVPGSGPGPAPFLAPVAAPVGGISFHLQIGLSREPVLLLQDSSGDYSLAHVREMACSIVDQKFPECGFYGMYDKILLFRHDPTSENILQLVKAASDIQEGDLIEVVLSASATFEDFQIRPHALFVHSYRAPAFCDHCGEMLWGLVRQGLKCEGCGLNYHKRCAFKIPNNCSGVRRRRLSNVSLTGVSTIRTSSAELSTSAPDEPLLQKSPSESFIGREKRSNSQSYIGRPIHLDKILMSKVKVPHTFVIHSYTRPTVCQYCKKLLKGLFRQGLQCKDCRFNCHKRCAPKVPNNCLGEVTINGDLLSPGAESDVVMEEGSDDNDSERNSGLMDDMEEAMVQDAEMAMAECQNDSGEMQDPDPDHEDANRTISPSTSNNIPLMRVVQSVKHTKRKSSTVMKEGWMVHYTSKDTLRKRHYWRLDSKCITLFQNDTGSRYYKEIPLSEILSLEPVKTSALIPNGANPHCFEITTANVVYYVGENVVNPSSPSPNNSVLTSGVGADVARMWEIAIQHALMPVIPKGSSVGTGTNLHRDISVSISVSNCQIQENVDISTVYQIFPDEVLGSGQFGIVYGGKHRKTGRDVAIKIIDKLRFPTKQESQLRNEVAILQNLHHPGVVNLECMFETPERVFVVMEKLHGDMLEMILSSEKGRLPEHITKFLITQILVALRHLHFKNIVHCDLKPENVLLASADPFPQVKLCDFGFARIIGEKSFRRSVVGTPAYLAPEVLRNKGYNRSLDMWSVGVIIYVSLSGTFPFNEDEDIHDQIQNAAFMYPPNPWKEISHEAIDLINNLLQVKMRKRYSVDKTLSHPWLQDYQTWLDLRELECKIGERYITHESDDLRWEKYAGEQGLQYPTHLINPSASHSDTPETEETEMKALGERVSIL
INS promoter inh: inhibitors of insulin promoter-driven GFP, primary screen, imaging, TRM-6 cells, eGFP reporter, cell count. 130,000 tested, 0.9% active. inhibition, % at 2 µM. reporter expression induced with tamoxifen. AID 1273, 2008;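 active = inhibition above the mean plus 3 SD, with well images judged a real hit on visual review, cut at about 60% in these data, passing the limit was not always enough; inconclusive = inhibition over the cutoff but images rejected on review; inactive = inhibition not above the cutoff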
Autophagy mod: autophagy modulators in MEF cells, primary screen, imaging, high-content, MEF GFP-LC3 | calls only at 10 µM (by protocol) | MEF GFP-LC3 puncta imaging; test concentration mostly 10 µM | 190,000 tested, 0.98% active;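 active = percentage of spot-positive cells more than 3 SD above its plate mean, without a fluorescence outlier flag or 80% toxicity; inconclusive = no clear call, values can overlap the other calls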
Large screens that a line does not name were inactive.

COC(=O)c1cc(-c2ccc(Cl)cc2Cl)n[nH]1	INS promoter inh 78
Cc1ccc(C)c(NC(=O)CSc2nnc(-c3ccncc3)n2N)c1	none
Nc1c(S(=O)(=O)c2ccccc2)nnn1-c1ccccc1	none
CC[n+]1c(/C=C/c2c[nH]c3ccccc23)ccc2cc(C)ccc21	Ins promoter up inconclusive, Autophagy mod active (no result: INS promoter inh)
CC(=O)Nc1ccc(-c2csc(NC(=O)c3ccc(C)o3)n2)cc1	Arbovirus anti 39
O=C(O)C(Cc1ccccc1)N=Cc1c(O)c2ccccc2oc1=O (stereo not given)	Arbovirus anti 31
CCCc1cc(C(N)=O)c(NC(=O)c2ccoc2C)s1	INS promoter inh 76.0
Clc1ccc(-c2csc(=Nc3cccnc3)n2CCCn2ccnc2)cc1Cl	Autophagy mod active
O=C(NC1CCCC1)c1cnn2c(C(F)(F)F)cc(-c3ccc4c(c3)OCO4)nc12	Autophagy mod active (no result: Ins promoter up)
Cc1cccnc1NC(=O)C1c2ccccc2Oc2ccccc21	none
COc1ccc(Cl)cc1S(=O)(=O)N1CCN(c2ccc(F)cc2)CC1	none
O=C(CN1CCN(CC(=O)Nc2ccccc2Cl)CC1)Nc1ccc2c(c1)OCCO2	none
CC1(C)Cc2c(c(-c3ccccc3Cl)[nH]c(=O)c2C#N)CO1	none (no result: Ins promoter up)
O=C(c1cccc2cccc(O)c12)N1CCCCC1	Autophagy mod active (no result: INS promoter inh)
COc1ccc(C(=O)Nn2cnnc2)cc1OC	Ins promoter up 4.4 (no result: Arbovirus anti, PKD1 inh, INS promoter inh, Autophagy mod)
COc1ccc2c(c1)nc(SCC(C)O)n2C (stereo not given)	none
Cc1ccc(-c2csc(NC(=O)CSc3nc4ccccc4c(=O)n3CCCN(C)C)n2)cc1	Autophagy mod active (no result: INS promoter inh)
CCN(CC)C(=O)c1ccc(/C=C/c2c[nH]c3ccccc23)[n+](C)c1	none
CNc1nc2[nH]c(=O)c3c(c2s1)OC(N)=C(C#N)C3c1ccccc1 (stereo not given)	none (no result: INS promoter inh)
O=C(NC1CCN(Cc2ccccc2)CC1)c1ccc(S(=O)(=O)NCc2ccco2)cc1	Autophagy mod active
Cc1cnc(NC(=O)c2ccc(OCC3CCCO3)cc2)s1 (stereo not given)	none
Brc1ccc(C=Nc2ccc(Nc3ccccc3)cc2)s1	none
N#C/C(=C\c1sc(N2CCOCC2)nc1-c1ccccc1)C(=O)Nc1cccc2ccccc12	Autophagy mod active
CC(=O)Nc1ccc(-c2nnn(CC(=O)Nc3ccc4c(c3)OCO4)n2)cc1Cl	Autophagy mod active (no result: INS promoter inh)
O=C(Nc1ccc2c(c1)OCCO2)c1cc(-c2ccccn2)nc2ccc(Br)cc12	Autophagy mod active (no result: INS promoter inh)
O=C(COc1ccc(Br)cc1)N/N=C1\SCC(=O)N1c1ccc(F)cc1	INS promoter inh 92.9
O=C(CSc1nnc2ccccn12)NNC(=O)c1ccccc1	none
O=C(Nc1nc(-c2ccco2)cs1)c1ccccc1	Arbovirus anti 62 (no result: INS promoter inh)
CCOc1ccccc1NC(=O)CN(c1cc(C)cc(C)c1)S(=O)(=O)c1c(C)noc1C	none (no result: INS promoter inh)
N#C/C(=C\C1=C(N2CCOCC2)C(=C/c2cccc([N+](=O)[O-])c2)/CC1)C(=O)Nc1ccccc1F	Ins promoter up 3.1, Autophagy mod active
COc1ccc2c3c([nH]c2c1)C1CC2C(CC(O)C(OC)C2C(=O)O)CN1CC3 (stereo not given)	none (no result: Arbovirus anti, PKD1 inh, INS promoter inh, Autophagy mod)
CN(C)/C=N/c1ncc(C(=O)c2ccc(Cl)cc2)s1	Ins promoter up inconclusive
O=C1Nc2ccc(Br)cc2C12NNc1ccccc1O2 (stereo not given)	Ins promoter up 14, Autophagy mod active (no result: INS promoter inh)
Cc1ccc(C)c(NC(=O)CSc2nnc(C)c(=O)n2N)c1	none
Cc1c(Cl)cccc1NC(=O)COC(=O)c1c2c(nc3ccccc13)CCN(Cc1ccccc1)C2	Autophagy mod active
COc1ccc(-c2nc(N3CCC(C)CC3)[nH]c(=O)c2C#N)cc1	INS promoter inh 71.4
CN(CCc1ccccn1)c1ncnc2[nH]ncc12	INS promoter inh 75
COC(=O)c1ccccc1NC(=O)C1CCN(C(=O)c2cc(OC)c(OC)c(OC)c2)CC1	Arbovirus anti 124
COc1ccc(S(=O)(=O)N2c3cc(Cl)ccc3Oc3nc4ccccc4nc32)cc1	Autophagy mod active
CCOC(=O)c1cc2c(N)c(C(=O)c3ccc(Br)cc3)sc2[nH]c1=O	Arbovirus anti 32.3 (no result: INS promoter inh)
CCCCn1c(=N)n(CC(=O)c2ccc([N+](=O)[O-])cc2)c2ccccc21	Autophagy mod active (no result: INS promoter inh)
C=CCn1c(SC(C)C(N)=O)nc2sc(CC)cc2c1=O (stereo not given)	Arbovirus anti 32.1
COc1ccc(C2C(C#N)=C(C)NC3=C2C(=O)c2ccccc23)cc1 (stereo not given)	none (no result: Ins promoter up, INS promoter inh)
CCOC(=O)c1cc2c(N)c(C(=O)c3cc(C#N)c(SC)nc3C)sc2nc1C	Autophagy mod active (no result: INS promoter inh)
COc1ccc(C(=O)N2CCC(C(=O)Nc3ccccc3C)CC2)cc1OC	none (no result: INS promoter inh)
Cc1ccc(S(=O)(=O)N2CC(=O)Nc3ccccc32)cc1	none
CCOC(=O)c1ccc(NC(=S)N(CCCN2CCCC2)Cc2ccco2)cc1	none
Fc1ccc(Nc2nc(-c3cccnc3)cs2)cc1	none (no result: Ins promoter up)
COC(=O)c1cc2occc2n1Cc1ccc(Cl)cc1	none
COc1cc(NC(=O)c2cccs2)c(C(=O)OCC(=O)NCc2ccccc2)cc1OC	none
CC1CCN(CCCNC(=O)c2ccc3c(=O)n(Cc4ccc(Cl)cc4)c(=S)[nH]c3c2)CC1	Autophagy mod active
O=C(/C=C/c1ccc2ccccc2n1)c1cc(Br)ccc1O	Ins promoter up 4.4 (no result: Arbovirus anti, PKD1 inh, INS promoter inh, Autophagy mod)
C=CCSc1ncnc2sc(C)c(C)c12	none
NC(=O)c1cc2ccc(O)cc2oc1=NCc1ccccc1	Ins promoter up 7
Cn1cc(CN2CCN(c3ccccc3)CC2)c2ccccc21	Arbovirus anti 36 (no result: INS promoter inh)
COc1ccc2c(=O)c3c(=O)n(-c4ccc(C)cc4)c(-c4ccccc4)nc3oc2c1	none (no result: Arbovirus anti, PKD1 inh, INS promoter inh, Autophagy mod)
O=C(O)/C=C/c1ccc2ccccc2n1	none
Cc1ccc(S(=O)(=O)Oc2ccccc2/C=N/NC(N)=S)cc1	Autophagy mod active
COc1ccc(CN(C(=O)CSc2nnc(-c3ccc(F)cc3)o2)c2ccc(F)cc2)cc1	Arbovirus anti 30.6
N#C/C(=C\C1=C(N2CCOCC2)C(=C\c2ccc(Cl)cc2)/CC1)C(=O)Nc1ccccc1F	Ins promoter up 3.3, Autophagy mod active
COC(=O)c1c(-c2ccccc2)csc1N1C(=O)Nc2ccccc2N1O	Arbovirus anti 36
CC(NC(=O)/C(C#N)=C/c1ccco1)c1ccccc1 (stereo not given)	none (no result: Arbovirus anti, PKD1 inh, INS promoter inh, Autophagy mod)
COc1ccc2c(C)cc(SCC(=O)N(C)C3CCS(=O)(=O)C3)nc2c1 (stereo not given)	Autophagy mod active (no result: Ins promoter up, INS promoter inh)
CC(C)Cc1nc(SCC(=O)Nc2nnc(CC(C)C)s2)n[nH]1	none (no result: Arbovirus anti, PKD1 inh, INS promoter inh, Autophagy mod)
N#CC(c1nc2ccccc2nc1N1CCCC1)S(=O)(=O)c1ccccc1 (stereo not given)	none (no result: INS promoter inh)
